# Laboratory results as given in ChEMBL document CHEMBL4152256, “Structure-activity relationship of new antimalarial 1-aryl-3-susbtituted propanol derivatives: Synthesis, preliminary toxicity profiling, parasite life cycle stage studies, target exploration, and targeted delivery” (Eur J Med Chem, 2018).
# The source made the active and inactive calls. The rule behind the calls is not given here.
# Legend:
# [1] = Selectivity index, ratio of GI50 for African green monkey vero cells to IC50 for multidrug-resistant Plasmodium falciparum FCR-3; format: toxicity; details: read-out: Selectivity Index
# [2] = Selectivity index, ratio of CC50 for human primary hepatocytes to IC50 for Plasmodium falciparum FCR-3 sporozoites infected in human primary hepatocytes; format: toxicity, cell-based; details: read-out: Ratio CC50/IC50
# Outline: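 Primary human hepatocytes were plated at 8 × 10^4 per well on collagen and infected with P. falciparum sporozoites (2.5 × 10^4 per well). Compounds were given at infection from 10 µg/mL plus seven dilutions, refreshed every 24 h, for 8 days. EEFs were read by Hsp70 immunostaining. […] Two independent experiments were run.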
# [3] = Cytotoxicity against human primary hepatocytes after 48 hrs by MTT assay; format: cell-based, Hepatocyte
# Outline: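 Primary human hepatocytes seeded at 2 × 10^5/well and grown 24 h at 37 °C, 5% CO2. Compound dilutions added in triplicate for 48 h. MTT (2 mg/mL) added for 4 h, then DMSO for 20 min; absorbance read at 550 nm. Untreated and diluent controls included; CC50 calculated.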
# [4] = Selectivity index, ratio of CC50 for human HepG2A16 cells to IC50 for GFP-fused Plasmodium berghei sporozoites infected in human HepG2A16 cells; format: toxicity, cell-based; details: read-out: Ratio CC50/IC50
# Outline: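 HepG2-A16 cells were grown at 3 × 10^4 per well on collagen and infected with GFP P. berghei sporozoites (5 × 10^3 to 1 × 10^4 per well) from A. stephensi salivary glands. Compounds were added at infection, from 10 µg/mL top plus seven serial dilutions, and refreshed at 3 h and then every 24 h. After 40 h at 37 °C, EEFs were methanol-fixed, anti-Hsp70 immunolabelled and counted by high-content imaging. SI = HepG2 CC50 / liver-stage IC50.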
# [5] = test system: Plasmodium berghei; assay: Antiplasmodial activity against GFP-fused Plasmodium berghei sporozoites infected in human HepG2A16 cells treated simultaneously with infection by fluorescence microscopic analysis; format: functional, organism-based; details: Plasmodium berghei, HepG2A16; read-out: IC50
# Outline: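 HepG2-A16 cells (3 × 10^4/well, collagen-coated) infected with PbGFP sporozoites (5 × 10^3 to 1 × 10^4/well) and treated at the same time. Top concentration 10 µg/mL in DMEM, seven serial dilutions. Medium and compound renewed at 3 h and every 24 h. After 40 h at 37 °C: methanol fixation, anti-Plasmodium Hsp70 immunolabeling, Alexa 594 secondary, DAPI; high-content imaging.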
# [6] = test system: Plasmodium falciparum; assay: Antiplasmodial activity against multidrug-resistant Plasmodium falciparum C235 after 72 hrs by MSF assay; format: functional, organism-based; details: C235, 72 h
# Outline: (§1)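 D6 and C235 strains from the Walter Reed Army Institute of Research were tested by the Malaria SYBR Green-I fluorescence assay.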
# [7] = test system: Plasmodium falciparum; assay: Antiplasmodial activity against multidrug-resistant Plasmodium falciparum FCR-3 by [3H]-hypoxanthine incorporation assay; format: functional, organism-based, FCR-3/Gambia
# Outline: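 Blood-stage P. falciparum 3D7 and FCR-3 were tested by a modified [3H]-hypoxanthine incorporation assay. Chloroquine was the reference in all runs.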
# [8] = test system: Plasmodium falciparum; assay: Antiplasmodial activity against Plasmodium falciparum D6 after 72 hrs by MSF assay; format: functional, organism-based; details: D6, 72 h; outline: as §1
# [9] = test system: Plasmodium berghei; assay: Antiplasmodial activity against Plasmodium berghei ANKA infected in mouse assessed as inhibition of parasitemia at 50 mg/kg/day, po for 4 consecutive days starting from 2 hrs post infection by MSF assay relative to control; format: functional
# Outline: (§2)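 Swiss male mice (20 ± 2 g) infected ip with 10^7 P. berghei ANKA parasitized cells (day 0). Five per group dosed orally 2 h after infection and daily on days 0–3. Test compounds at 50 mg/kg/day in water:DMSO; chloroquine diphosphate at 3 mg/kg/day; vehicle controls. Parasitemia measured on day 4 by MSF assay; survival checked daily.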
# [10] = test system: Plasmodium falciparum; assay: Antiplasmodial activity against Plasmodium falciparum FCR-3 sporozoites infected in human primary hepatocytes treated simultaneously with infection by DAPI staining based HCS analysis; format: functional, organism-based, FCR-3/Gambia; details: Plasmodium falciparum, FCR-3/Gambia; read-out: IC50
# [11] = Selectivity index, ratio of CC50 for human HepG2A16 cells by MTT assay to IC50 for multidrug-resistant Plasmodium falciparum FCR-3; format: toxicity
# Outline: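 HepG2-A16 human hepatoma cells were tested by MTT viability assay to give CC50. Blood-stage activity was measured against the multidrug-resistant P. falciparum FCR-3 strain by [3H]-hypoxanthine incorporation to give IC50. SI = CC50 HepG2 / FCR-3 IC50.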
# [12] = Cytotoxicity against human HepG2A16 cells by MTT assay; format: cell-based
# Outline: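 MTT viability assay on HepG2-A16 cells, giving CC50 values.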
# [13] = test system: Plasmodium berghei; assay: Antiplasmodial activity against Plasmodium berghei ANKA infected in Swiss mouse assessed as reduction in parasitemia at 50 mg/kg/day, po for 4 consecutive days by Giemsa staining based assay relative to control; format: functional; set-up: scale not given: the % may be the effect or the level left
# [14] = test system: Plasmodium berghei; assay: Antiplasmodial activity against Plasmodium berghei ANKA infected in mouse assessed as inhibition of parasitemia at 3 mg/kg/day, po for 4 consecutive days starting from 2 hrs post infection by MSF assay relative to control; format: functional; outline: as §2
# [15] = Drug encapsulation in liposomes assessed as encapsulation efficiency in citrate/phosphate buffered measured after ultracentrifugation using compound addition to preformed liposomes by UV/Vis spectroscopy relative to untreated control; format: physicochemical; details: artificial membrane
# Outline: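 Compound loaded into DSPC:cholesterol:DSPE-PEG2000-Mal:DOPE-Rho (84.5:10:5:0.5) liposomes using a citrate (pH 4.0)/PBS pH gradient. Drug measured by UV/vis after SDS disruption at each step: citrate liposomes, after buffer exchange to PBS (chloroquine added to preformed liposomes here), and after ultracentrifugation. Encapsulation efficiency = % of drug that is encapsulated out of total drug in the sample.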
# [16] = molecular target: T1, HSP90 (Plasmodium falciparum 3D7) (UniProt Q8IL32); assay: Binding affinity to Plasmodium falciparum HSP90 nucleotide binding domain at 0.5 mM by SYPRO orange dye based DSF analysis
# T1 sequence (whole entry): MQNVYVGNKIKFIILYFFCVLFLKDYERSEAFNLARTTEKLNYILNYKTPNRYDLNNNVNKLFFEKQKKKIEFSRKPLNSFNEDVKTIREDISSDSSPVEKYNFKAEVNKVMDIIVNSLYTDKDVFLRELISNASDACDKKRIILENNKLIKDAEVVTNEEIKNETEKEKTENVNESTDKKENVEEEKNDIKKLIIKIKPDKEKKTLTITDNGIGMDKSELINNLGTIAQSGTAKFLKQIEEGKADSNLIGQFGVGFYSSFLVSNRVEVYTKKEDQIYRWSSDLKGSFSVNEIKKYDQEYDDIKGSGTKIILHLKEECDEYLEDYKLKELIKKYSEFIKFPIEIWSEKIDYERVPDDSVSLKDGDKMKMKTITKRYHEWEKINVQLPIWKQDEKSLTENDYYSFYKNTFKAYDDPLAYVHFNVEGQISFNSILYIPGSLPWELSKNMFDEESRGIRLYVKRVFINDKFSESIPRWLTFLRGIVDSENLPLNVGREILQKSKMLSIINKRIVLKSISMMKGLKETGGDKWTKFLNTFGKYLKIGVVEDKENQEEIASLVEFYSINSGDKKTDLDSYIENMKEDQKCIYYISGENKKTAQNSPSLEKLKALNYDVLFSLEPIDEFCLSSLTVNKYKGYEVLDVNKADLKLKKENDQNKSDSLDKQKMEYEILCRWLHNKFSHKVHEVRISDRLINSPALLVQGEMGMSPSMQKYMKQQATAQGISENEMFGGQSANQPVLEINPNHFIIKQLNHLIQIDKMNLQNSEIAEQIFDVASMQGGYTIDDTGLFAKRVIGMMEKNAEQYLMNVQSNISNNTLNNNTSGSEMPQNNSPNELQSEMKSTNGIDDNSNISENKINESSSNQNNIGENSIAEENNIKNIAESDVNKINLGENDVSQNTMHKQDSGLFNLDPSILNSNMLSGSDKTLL
# Outline: (§3)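 Recombinant P. falciparum Hsp90 or GRP94 nucleotide-binding domain (0.05–0.2 mg/mL, optimized per protein) in 25 mM HEPES pH 7.5, 250 mM NaCl. Compound final concentration was 0.5 mM, with SYPRO Orange at 1:1000. Samples were heated from 18 to 90 °C at 1 °C/min. Tm was taken as the Boltzmann-fit inflection point. ΔTm = Tm with ligand minus Tm without, and shifts beyond ±1 °C were counted significant.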
# [17] = test system: Plasmodium falciparum; assay: (§4) Binding affinity to Plasmodium falciparum GRP94 nucleotide binding domain by SPR analysis
# Outline: (§5)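 Purified PfHsp90 and PfGRP94 nucleotide-binding domains were amine-coupled to a CM5 chip (3000 and 7000 RU, respectively), with a blank reference surface. Seven compound concentrations (0.4 nM–1 mM) were injected in triplicate at 30 µL/min, 25 °C, in random order. Running buffer: 10 mM HEPES pH 7.4, 150 mM NaCl, 0.005% P20, 1% DMSO, 2 mM MgCl2. Kd came from double-referenced sensorgrams.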
# [18] = test system: Plasmodium berghei; assay: Antiplasmodial activity against GFP-fused Plasmodium berghei in Anopheles stephensi mosquitoes feeded on blood from infected mouse at 100 mg/kg, ip pretreated for 1.5 hrs followed by blood feeding of mosquito assessed as reduction in number of oocysts in mosquito midgut and measured at 8 days post mosquitoes infection by fluorescence microscopic method relative to control; format: functional; set-up: scale not given: the % may be the effect or the level left
# Outline: (§6)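 Mice (two per group) infected ip with 200 µL PbGFP-infected RBCs (3000 parasites/µL); gametocytes checked at day 4. Compound given ip at 100 mg/kg in DMSO 1.5 h before A. stephensi fed 1 h on mice at 1% gametocytaemia. Untreated and DMSO-treated mice as controls. After 8 days, 30 mosquitoes per group dissected; midgut oocysts counted by fluorescence microscopy; inhibition relative to control oocyst numbers (100%).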
# [19] = molecular target: T1, HSP90 (Plasmodium falciparum 3D7); assay: (§7) Binding affinity to Plasmodium falciparum HSP90 nucleotide binding domain by SPR analysis; outline: as §5
# [20] = test system: Plasmodium berghei; assay: Antiplasmodial activity against GFP-fused Plasmodium berghei in Anopheles stephensi mosquitoes feeded on blood from infected mouse at 100 mg/kg, ip pretreated for 1.5 hrs followed by blood feeding of mosquito assessed as reduction in infection of mosquito and measured at 8 days post mosquitoes infection by fluorescence microscopic method relative to control; format: functional; set-up: scale not given: the % may be the effect or the level left; outline: as §6
# [21] = test system: Plasmodium falciparum; assay: Binding affinity to Plasmodium falciparum GRP94 nucleotide binding domain at 0.5 mM by SYPRO orange dye based DSF analysis; outline: as §3
# [22] = as §4; outline: as §5
# [23] = molecular target: T2, HSP90 (Plasmodium falciparum 3D7, UniProt Q8IL32); assay: as §7; outline: as §5
# T2 sequence (Q8IL32 whole entry): T1 sequence (whole entry)
# [24] = test system: Plasmodium berghei; assay: Antiplasmodial activity against Plasmodium berghei ANKA infected in mouse assessed as mouse survival time at 3 mg/kg/day, po for 4 consecutive days starting from 2 hrs post infection by MSF assay; format: functional
# Outline: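 Swiss male mice (20 ± 2 g) infected i.p. with 10^7 P. berghei ANKA parasitized cells in 0.1 mL 0.9% saline (day 0). Oral dosing began 2 h post-infection and continued daily on days 0–3, five mice per batch. Test drugs were given at 50 mg/kg/day in water:DMSO and chloroquine diphosphate at 3 mg/kg/day; a vehicle control was included. Survival was checked daily, and parasitemia was read on day 4 by modified MSF assay.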
Structure (SMILES),selectivity ratio [2],CC50 at 48 h [3],selectivity ratio [4],IC50 [5],IC50 [10],Activity [16],CC50 ([12]; HepG2A16 cells),Activity [21],Kd [22],Kd [23],other results
O=[N+]([O-])c1ccc(N2CCC(NCCC(O)c3ccc(F)c4ccccc34)CC2)c(C(F)(F)F)c1 (stereo in doubt; 8),7.3,13.1 µM,0.5,12.1 µM,1790 nM,,,,,,selectivity ratio [1]: 37; IC50 [6]: 130 nM; IC50 [7]: 150 nM; IC50 [8]: 110 nM; inhibition in vivo at 50 mg/kg/day [9]: 96.4%; Ratio CC50/IC50 [11]: 38; CC50 [12]: 5.7 µM; Activity [13]: 98%
CCN(CC)CCCC(C)Nc1ccnc2cc(Cl)ccc12.O=P(O)(O)O.O=P(O)(O)O (centres undefined) [CHLOROQUINE PHOSPHATE],,,,,,,,,,,inhibition in vivo at 3 mg/kg/day [14]: 88.5%; Activity [15]: 95.8%
O=[N+]([O-])c1ccc(N2CCC(NCCC(O)c3ccc(F)cc3)CC2)c(C(F)(F)F)c1 (centres undefined),11.4,19.5 µM,0.6,18.2 µM,1710 nM,inactive,10.4 µM,inactive,,,"Activity [17]: inactive; Activity [18]: 70%; IC50 ([7]; Plasmodium falciparum, FCR-3/Gambia, 3 h): 480 nM; Activity [19]: inactive; selectivity ratio ([11]; HepG2A16 cells, read-out: Ratio CC50/IC50): 22; Activity [20]: 24%"
OC(CN1CCN(Cc2ccccc2)CC1)Cn1c2ccc(Cl)cc2c2cc(Cl)ccc21 (centres undefined),,,,,,inactive,,inactive,1.7e-05 mM,27 nM,
CCN(CC)CCCC(C)Nc1ccnc2cc(Cl)ccc12 (centres undefined) [CHLOROQUINE],,,,,,,137 µM,,,,MSD [24]: 11 days
CC(C)NCC(O)Cn1c2ccc(Cl)cc2c2cc(Cl)ccc21 (centres undefined),,,,,,inactive,,inactive,4.48 mM,7 nM,
